UHRF1 binding – UHRF1 methyl-DNA binding inhibition; UHRF1 binding to methylated oligo, TR-FRET; 370,000 compounds, 0.75% hits; Q96T88; inhibition, % at 4.4 µM;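 note: UHRF1 SRA domain binding a hemimethylated CpG hairpin DNA probe; 0% = median of test compound wells and 100% = reference inhibitor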
Target sequence (Q96T88 whole entry, looked up, the tested form may be a part): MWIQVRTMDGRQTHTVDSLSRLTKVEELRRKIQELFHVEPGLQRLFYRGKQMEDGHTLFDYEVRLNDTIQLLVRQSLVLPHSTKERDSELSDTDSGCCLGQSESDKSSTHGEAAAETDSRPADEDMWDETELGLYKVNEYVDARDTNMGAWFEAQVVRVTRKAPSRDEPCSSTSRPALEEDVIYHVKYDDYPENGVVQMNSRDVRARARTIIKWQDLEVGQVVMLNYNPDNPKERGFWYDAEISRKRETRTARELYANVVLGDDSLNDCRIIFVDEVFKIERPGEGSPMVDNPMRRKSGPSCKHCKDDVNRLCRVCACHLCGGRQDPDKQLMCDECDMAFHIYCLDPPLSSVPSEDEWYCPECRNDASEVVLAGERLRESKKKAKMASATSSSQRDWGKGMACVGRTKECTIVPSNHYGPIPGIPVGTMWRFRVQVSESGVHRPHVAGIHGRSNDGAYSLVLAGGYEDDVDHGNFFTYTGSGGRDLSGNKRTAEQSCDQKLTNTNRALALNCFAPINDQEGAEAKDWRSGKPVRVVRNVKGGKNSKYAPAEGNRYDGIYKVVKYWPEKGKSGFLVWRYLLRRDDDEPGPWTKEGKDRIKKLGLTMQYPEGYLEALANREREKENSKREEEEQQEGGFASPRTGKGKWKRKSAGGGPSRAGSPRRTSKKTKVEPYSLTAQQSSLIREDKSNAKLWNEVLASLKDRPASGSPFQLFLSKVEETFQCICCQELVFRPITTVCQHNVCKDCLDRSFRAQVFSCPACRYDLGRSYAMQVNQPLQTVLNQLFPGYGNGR
MBD2 inh – MBD2-methylated oligo binding inhibition; Q9UBB5; TR-FRET, MBD2 binding to methylated oligonucleotide; inhibition, % at 4.4 µM; 370,000 compounds, 0.31% hits; in the data active = inhibition above about 13%
NSD2 inh – NSD2 (human) methyltransferase inhibition. inhibition, % at 12.5 µM. O96028. NSD2 peptide methylation, AlphaScreen, 120 min. 310,000 compounds, 0.54% hits. AID 743445; in the data active = inhibition above about 50%
TDP2 inh – blocks human TDP2 phosphodiesterase activity | recombinant TDP2, T5PNP hydrolysis, p-nitrophenol absorbance 415 nm | 370,000 compounds, 0.34% hits | inhibition, % at 12.8 µM;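 active = inhibition above the mean of all tested compounds plus 3 SD, set per campaign, cut at about 25% in these data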;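 note: 0% = DMSO with enzyme and 100% = buffer with substrate but no TDP2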
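Incubation: 2 h at 37 °C; Test system: recombinant human TDP2; Quantity: enzyme 120 nM; Read-out basis: percent inhibition; Medium: 50 mM Tris-HCl pH 7.5 with Mg2+, KCl, DTT, BSA; Repeats: single replicate; Compound: 12.8 µM single point, 1% DMSO; Signal: epi absorbance; Reagent: 5 mM T5PNP chromogenic substrate; Benchmarks: no-enzyme high, DMSO-plus-enzyme low.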
LEDGF integ inh – blocks HIV-1 LEDGF/p75-dependent DNA integration | TR-FRET IN-LEDGF/p75 DNA integration, Eu/Cy5 | inhibition, % at 3.7 µM | 370,000 compounds, 0.64% hits | AID 743269;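 active = inhibition above the screen-wide mean plus 3 SD, cut at about 13% in these data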;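 note: signal is the Cy5 over europium emission ratio at 671 and 618 nm; 0% = plate median of compound wells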
CASP6 VEID inh – blocks human caspase-6 cleavage activity | inhibition, % at 12.5 µM | 350,000 compounds, 0.53% hits | AID 686996 | purified caspase-6, Z-VEID-R110 cleavage fluorescence | P55212;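 active = mean inhibition across replicates at least about 35%, with every replicate also reaching that limit, limit read from the data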;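 note: 0% = median of neutral control wells and 100% = no fluorescence left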
UHRF1 DNA bind – inhibits human UHRF1 binding to methylated oligonucleotide, MBD2 counter-screen; shares compounds with MBD2 inh; TR-FRET; inhibition, % at 4.4 µM; 1,000 compounds, 25% hits; AID 720530;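 note: UHRF1 SRA domain binding a labeled hemimethylated CpG hairpin DNA; 0% = vehicle only and 100% = reference inhibitor with vehicle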
MBD2 DBD conf – confirmation of human MBD2-DBD methylated oligonucleotide binding inhibitors | shares compounds with MBD2 inh | TR-FRET MBD2-DBD binding to methylated oligonucleotide | inhibition, % at 4.4 µM | 1,000 compounds, 26% hits; in the data active = inhibition above about 14%
TDP2 confirm – human TDP2 inhibition, confirmation. shares compounds with TDP2 inh. recombinant human TDP2, absorbance read-out. inhibition, % at 12.8 µM. 1,100 compounds, 22% hits. AID 743263; in the data active = inhibition above about 25%;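 note: 0% = vehicle with enzyme and 100% = no enzyme buffer only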
IN multimer up – activates HIV-1 integrase multimerization in LEDGF counter-screen | TR-FRET HIV-1 integrase multimerization, biochemical | activation, % at 7.7 µM | shares compounds with LEDGF integ inh | 2,000 compounds, 17% hits; in the data active = activation above about 8.9%
TRFRET interf – TR-FRET optical interference, LEDGF/p75 integration counter-screen. shares compounds with LEDGF integ inh. TR-FRET optical interference counterscreen, HIV-1 IN multimerization. inhibition, % at 7.7 µM. 2,000 tested, under 10 active;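 active = inhibition above the mean over all tested compounds plus 3 SD, which no compound reached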;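 note: 0% = integrase with antibodies and DMSO and 100% = antibodies without integrase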
LEDGF integ conf – LEDGF/p75-dependent HIV-1 integration inhibition, confirmation; 2,000 compounds, 36% hits; TR-FRET LEDGF/p75-dependent HIV-1 integration, biochemical; inhibition, % at 3.7 µM; shares compounds with LEDGF integ inh; in the data active = inhibition above about 14%
Alpha artifact – interferes with AlphaScreen signal, flagging NSD2 false positives. shares compounds with NSD2 inh. AlphaScreen artifact counterscreen, preloaded methylated H4 peptide. AC35, µM (highest dose often 10 µM), for inactives: at the highest dose activity change, negative = signal loss. 1,500 compounds, 9.4% hits. AID 1053174; call rule not given here
An asterisk follows results filed as active; · = not tested or not shown; + = active, no number. Sampled rows, rich in hits. Any-hit rate of the full collection: about 1.8%. Cut-off read from the data, not from the text of the source, unless noted: active = inhibition above about 21%; inactive = the rest.

SMILES	UHRF1 binding	MBD2 inh	NSD2 inh	TDP2 inh	LEDGF integ inh	CASP6 VEID inh	UHRF1 DNA bind	MBD2 DBD conf	IN multimer up	TRFRET interf	LEDGF integ conf	Alpha artifact	others
O=C(/C=C/c1ccco1)NC(=S)Nc1ccc(C(=O)O)cc1	86.8*	48.2*	65.9*	40.2*	62.9*	43.8*	75.5*	30.4*	37.5*	-133.4	53.4*	-4.7%	TDP2 confirm=19.6
O=C(c1ccc2c(c1)OCO2)N1CC(=O)N2[C@H](CO)[C@H](c3ccc(C#CC4CCCC4)cc3)[C@H]2C1	·	·	·	·	·	2.0	·	·	·	·	·	·
C[C@H](CO)N1C[C@H](C)[C@@H](CN(C)Cc2ccc(Cl)c(Cl)c2)Oc2ccc(NC(=O)Cc3ccccc3)cc2CC1=O	·	·	·	·	·	-0.3	·	·	·	·	·	·
Cc1c(C=O)c(C=O)c(C)n1Cc1ccccc1	31.5*	15.9*	·	24.9*	21.7*	-0.4	4.0	4.0	-2.2	11.0	12.1	·	TDP2 confirm=0.5
CCC(=O)N1[C@@H]2Cn3c(cccc3=O)[C@H]1[C@@H](C(=O)NC1Cc3ccccc3C1)[C@@H]2CO	·	·	·	·	·	1.9	·	·	·	·	·	·
C(=C\c1ccccc1)/CN1CCN(C(c2cc3ccccc3o2)c2nnnn2-c2ccc3c(c2)OCCO3)CC1 (stereo not drawn)	15.0	-6.0	·	7.0	2.3	-1.1	·	·	·	·	·	·
O=C(c1cnccn1)N1CC(=O)N2[C@H](CO)[C@H](c3ccc(C#CC4CCCC4)cc3)[C@@H]2C1	·	·	·	·	·	-0.2	·	·	·	·	·	·
CC1=NN(c2cccc(C(=O)O)c2)C(=O)/C1=C\C=C\c1ccco1	93.9*	69.9*	+	22.5	78.2*	·	94.3*	56.4*	46.0*	-231.8	72.1*	7.22µM*
C=CCOc1ccc(/C=C2\SC(=S)N(NS(=O)(=O)c3ccc(C)cc3)C2=O)cc1	23.4*	13.5*	54.8*	22.8	-0.3	·	3.2	2.0	·	·	·	-14.0%
O=C(CCCN1C(=O)/C(=C\c2ccco2)SC1=S)Nc1ccc(O)cc1C(=O)O	93.1*	27.2*	103.6*	29.1*	63.1*	·	44.8*	16.4*	·	·	·	-14.0%	TDP2 confirm=-7.6
Cc1[nH]n(-c2ccccc2)c(=O)c1C(c1ccc(C(=O)O)cc1)c1c(C)[nH]n(-c2ccccc2)c1=O	19.8	19.7*	57.3*	99.2*	34.4*	24.4	11.2	1.7	5.7	-20.3	14.2*	0.0%	TDP2 confirm=25.3*
O=C(O)c1ccc2nc(-c3ccco3)c(-c3ccco3)nc2c1	92.8*	69.0*	185.7*	33.5*	86.2*	71.6*	72.7*	22.8*	72.8*	-257.6	75.9*	-8.2%	TDP2 confirm=18.1
c1coc(-c2nnc(-c3ccco3)nn2)c1	77.5*	33.3*	139.8*	10.0	61.2*	89.4*	77.2*	34.8*	11.5*	-57.8	85.8*	-5.7%
CCOC(=O)N1CCC(N2C(=O)c3ccccc3C2Nc2ccc3c(c2)OCCO3)CC1 (stereo not drawn)	-1.9	-5.0	·	-0.3	-2.3	0.0	·	·	·	·	·	·
NC(=S)NN=Cc1ccc(-c2ccc(S(=O)(=O)Nc3ncccn3)cc2)o1	47.4*	15.2*	144.6*	5.2	14.8*	37.9*	28.8*	9.2	7.0	-35.3	34.0*	-7.7%
CCC1=NN2C(=N)/C(=C\c3ccc(SCc4ccco4)o3)C(=O)N=C2S1	56.5*	19.8*	103.3*	6.0	50.1*	·	19.8	3.9	5.0	-25.2	26.8*	-7.5%
O=C(CCCN1C(=O)/C(=C/c2ccco2)SC1=S)Nc1cccc(C(=O)O)c1	76.0*	29.7*	124.5*	20.2	46.1*	55.3*	21.0*	2.8	3.4	-17.1	25.7*	-11.8%
O=[N+]([O-])c1cccc(I)c1	88.1*	59.2*	·	-2.3	65.3*	7.5	1.0	5.9	-2.3	11.6	-2.2	·
CC(=O)C1=C(O)C(=O)N(Cc2cccnc2)C1c1ccc(O)cc1 (stereo not drawn)	-6.8	-1.7	-3.6	1.4	-0.8	5.3	·	·	·	·	·	·
O=C(NCc1ccco1)c1ccc(F)c(S(=O)(=O)N2CCCCC2)c1	1.0	-0.7	-1.3	-4.7	0.4	-0.6	·	·	·	·	·	·
Cc1ccc(/C=C2\SC(=S)N(NS(=O)(=O)c3ccc(C)cc3)C2=O)cc1	-2.8	-5.2	49.5	-5.0	-4.8	9.6	·	·	·	·	·	·
C[C@H](CO)N1C[C@H](C)[C@H](CN(C)C(=O)C2CC2)Oc2ncc(C#Cc3ccccc3F)cc2C1=O	·	·	·	·	·	2.3	·	·	·	·	·	·
O=Cc1ccc2oc3nc4n(c(=O)c3c(=O)c2c1)CCCS4	15.8	17.7*	-2.1	-12.3	19.6*	·	37.7*	35.9*	17.4*	-62.5	32.2*	·
O=C(/C=C/c1ccco1)N(c1ccccn1)c1ccccn1	51.9*	23.4*	76.6*	14.1	21.7*	53.8*	57.4*	27.5*	7.9	-39.9	46.4*	-0.9%
Cc1ccc(S(=O)(=O)c2c(N)n(CCC(C)C)c3nc4ccccc4nc23)cc1	-4.4	-7.3	-1.1	0.8	3.5	·	·	·	·	·	·	·
COc1ccc(NC(=O)Nc2ccc3c(c2)CC(=O)N([C@H](C)CO)C[C@H](C)[C@@H](CN(C)Cc2ccccc2)O3)cc1	·	·	·	·	·	1.4	·	·	·	·	·	·
O=C(C[C@H]1CC[C@H](NC(=O)Nc2ccc(C(F)(F)F)cc2)[C@H](CO)O1)NCc1cc(F)cc(F)c1	·	·	·	·	·	0.9	·	·	·	·	·	·
C=CCN(CC=C)Cc1c(O)ccc2c1oc(=O)c1ccccc12	16.2	13.3*	51.3*	-8.7	0.2	·	-0.5	12.4	·	·	·	11.3%
COc1ccc(S(=O)(=O)N(C)C[C@H]2OCCCC[C@@H](C)Oc3ccc(NS(C)(=O)=O)cc3C(=O)N([C@H](C)CO)C[C@H]2C)cc1	·	·	·	·	·	0.9	·	·	·	·	·	·
O=C(Nc1cccc(NC(=O)c2cccnc2)c1)c1cccnc1	·	·	23.4	·	·	1.1	·	·	·	·	·	·

Assay outcomes (PubChem BioAssay)
